In ChEMBL document CHEMBL4152289, “Novel 8-nitroquinolin-2(1H)-ones as NTR-bioactivated antikinetoplastid molecules: Synthesis, electrochemical and SAR study” (Eur J Med Chem, 2018):
Values belong to the compound of their own block, whether it stands above or below them.

Key:
[1] = system: Trypanosoma brucei brucei; assay: Antitrypanosomal activity against trypomastigote stage of Trypanosoma brucei brucei AnTat 1.9 assessed as decrease in parasite viability after 69 hrs by Alamar Blue assay; type: functional, organism-based; settings: AnTat 1.9, 69 h
[2] = system: HepG2; assay: Cytotoxicity against human HepG2 cells assessed as decrease in cell viability after 72 hrs by MTT assay; settings: hepg2, 72 h
[3] = system: Leishmania infantum; assay: microbe, parasite or virus in culture; type: functional, organism-based; settings: MHOM/MA/67/ITMAP-263, 48 h
[4] = Electrochemical behavior of the compound assessed as redox potential corrected toward normal hydrogen electrode at 10^-3 mol/L by cyclic voltammetry; settings: 1000 µM
[5] = system: THP-1; assay: Cytotoxicity against human THP1 cells assessed as decrease in cell viability after 72 hrs by MTT assay; type: cell-based; settings: thp-1, 72 h
In short: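 PMA-differentiated THP-1 (50 ng/mL final), 10⁶ cells/mL in complete RPMI, 48 h. Compounds in DMSO (<0.5% v/v) for 72 h at 37 °C. MTT 0.5 mg/mL for 2 h, formazan dissolved in DMSO, A570 with 630 nm reference. Viability expressed as percent of untreated control; doxorubicin as positive control; 50% cytotoxic concentration from dose–response curve.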

[6] = system: Leishmania donovani; assay: Antileishmanial activity against amastigote stage of Leishmania donovani MHOM/IN/00/DEVI infected in human THP1 cells assessed as inhibition of parasite infection after 120 hrs by Giemsa staining-based microscopic method; type: functional, organism-based; settings: THP-1, 120 h
In short: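 THP-1 cells differentiated with PMA (50 ng/mL final), 48 h at 37 °C, 6% CO2, then infected 10:1 with promastigotes acid-primed 24 h at 27 °C in Schneider 20% FCS pH 5.4. After 24 h, compounds in DMSO (<0.5% v/v) added in duplicate for 120 h. Methanol fixation and Giemsa staining; ≥200 cells counted. IC50 is the concentration halving infected macrophages, nonlinear regression, mean of three independent experiments.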

[7] = system: Leishmania donovani; assay: Antileishmanial activity against wild type promastigote stage of Leishmania donovani LdBOB assessed as inhibition of parasite growth after 72 hrs by resazurin assay; type: functional, organism-based
In short: (§1)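 LdBOB promastigotes (from MHOM/SD/62/1S-CL2D) grown at 26 °C in modified M199. NTR1- and NTR2-overexpressing lines kept in nourseothricin 100 µg/mL. Triplicate 10 mL cultures seeded at 5 × 10⁴ parasites/mL and exposed to drug for 72 h. 50 µM resazurin added, fluorescence (ex 528/em 590 nm) read after 4 h. Background-corrected data fitted to two-parameter EC50 equation. Experiments were run at least twice; values are mean plus standard deviation.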

[8] = system: Leishmania donovani; assay: Antileishmanial activity against promastigote stage of Leishmania donovani LdBOB over-expressing NTR1 assessed as inhibition of parasite growth after 72 hrs by resazurin assay; type: functional, organism-based; in short: as §1
[9] = system: Leishmania donovani; assay: Antileishmanial activity against promastigote stage of Leishmania donovani LdBOB over-expressing NTR2 assessed as inhibition of parasite growth after 72 hrs by resazurin assay; type: functional, organism-based; in short: as §1
[10] = system: Trypanosoma brucei brucei; assay: Antitrypanosomal activity against trypomastigote stage of Trypanosoma brucei brucei S427 over-expressing NTR1 assessed as parasite growth inhibition after 72 hrs by haemocytometer; type: functional, organism-based; settings: S427, 72 h
[11] = system: Trypanosoma brucei brucei; assay: Antitrypanosomal activity against wild type trypomastigote stage of Trypanosoma brucei brucei S427 assessed as parasite growth inhibition after 72 hrs by haemocytometer; type: functional, organism-based; settings: S427, 72 h
[12] = system: Leishmania donovani; assay: Selectivity ratio of IC50 for wild type promastigote stage of Leishmania donovani LdBOB to IC50 for promastigote stage of Leishmania donovani LdBOB over-expressing NTR1; type: functional
[13] = Half life in CD1 mouse liver microsomes by LC-MS method; type: ADME, microsome
In short: (§2)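 Duplicate incubations with female CD-1 mouse microsomes at 37 °C in 50 mM phosphate pH 7.4 with MgCl2 5 mM, NADP 1 mM, G6PDH 0.4 U/mL and glucose-6-phosphate 5 mM. Samples at 0, 5, 10, 20, 30 and 40 min quenched with 4 vol acetonitrile containing internal standard, then LC-MS/MS.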

[14] = molecular target: T1, serum albumin (Homo sapiens, UniProt P02768); assay: Binding affinity to human serum albumin after 4 hrs by LC-MS method; type: ADME; settings: read-out: PB (converted)
[15] = system: Salmonella typhimurium; assay: Mutagenicity in Salmonella typhimurium TA97a at […] preincubated for 1 hr with S9 mix followed by addition of molten top agar and measured 48 hrs post dark incubation by Ames test; type: toxicity, organism-based; settings: salmonella enterica subsp. enterica serovar typhimurium
[16] = system: Salmonella typhimurium; assay: Mutagenicity in Salmonella typhimurium TA98 at […] preincubated for 1 hr with S9 mix followed by addition of molten top agar and measured 48 hrs post dark incubation by Ames test; type: toxicity, organism-based; settings: salmonella enterica subsp. enterica serovar typhimurium
[17] = system: Salmonella typhimurium; assay: Mutagenicity in Salmonella typhimurium TA100 at […] preincubated for 1 hr with S9 mix followed by addition of molten top agar and measured 48 hrs post dark incubation by Ames test; type: toxicity, organism-based; settings: salmonella enterica subsp. enterica serovar typhimurium
[18] = system: Salmonella typhimurium; assay: Mutagenicity in Salmonella typhimurium TA102 at […] preincubated for 1 hr with S9 mix followed by addition of molten top agar and measured 48 hrs post dark incubation by Ames test; type: toxicity, organism-based; settings: salmonella enterica subsp. enterica serovar typhimurium
[19] = system: HepG2; assay: Genotoxicity in human HepG2 cells at 1 to 40 uM after 2 to 72 hrs by comet assay; type: toxicity, cell-based; settings: hepg2, 40 µM
In short: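 Alkaline comet assay in HepG2 cells exposed 2 or 72 h to 1, 10, 20 or 40 µM. Cells embedded in 0.7% low-melting agarose, lysed 18 h at 4 °C at pH 10, electrophoresed 24 min at 0.8 V/cm at pH >13, then SYBR Gold stained. % tail DNA is the median of 200 cells (50 per deposit, 4 deposits). 1 mM methylmethanesulfonate as positive control.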

[20] = Metabolic stability in CD1 mouse liver microsomes at 5 mins by LC-MS method; type: ADME, microsome; in short: as §2
[21] = Metabolic stability in CD1 mouse liver microsomes at 10 mins by LC-MS method; type: ADME, microsome; in short: as §2
[22] = Metabolic stability in CD1 mouse liver microsomes at 20 mins by LC-MS method; type: ADME, microsome; in short: as §2
[23] = Metabolic stability in CD1 mouse liver microsomes at 30 mins by LC-MS method; type: ADME, microsome; settings: 0.5 h; in short: as §2
[24] = Metabolic stability in CD1 mouse liver microsomes at 40 mins by LC-MS method; type: ADME, microsome; in short: as §2
[25] = molecular target: Albumin (Homo sapiens, UniProt P02768); assay: (§3) Binding affinity to human serum albumin assessed as fraction unbound after 4 hrs by LC-MS method; type: ADME; settings: isolated protein, 4 h
[26] = molecular target: T1, serum albumin; assay: as §3; type: ADME; settings: human serum albumin

T1 sequence (P02768 whole entry): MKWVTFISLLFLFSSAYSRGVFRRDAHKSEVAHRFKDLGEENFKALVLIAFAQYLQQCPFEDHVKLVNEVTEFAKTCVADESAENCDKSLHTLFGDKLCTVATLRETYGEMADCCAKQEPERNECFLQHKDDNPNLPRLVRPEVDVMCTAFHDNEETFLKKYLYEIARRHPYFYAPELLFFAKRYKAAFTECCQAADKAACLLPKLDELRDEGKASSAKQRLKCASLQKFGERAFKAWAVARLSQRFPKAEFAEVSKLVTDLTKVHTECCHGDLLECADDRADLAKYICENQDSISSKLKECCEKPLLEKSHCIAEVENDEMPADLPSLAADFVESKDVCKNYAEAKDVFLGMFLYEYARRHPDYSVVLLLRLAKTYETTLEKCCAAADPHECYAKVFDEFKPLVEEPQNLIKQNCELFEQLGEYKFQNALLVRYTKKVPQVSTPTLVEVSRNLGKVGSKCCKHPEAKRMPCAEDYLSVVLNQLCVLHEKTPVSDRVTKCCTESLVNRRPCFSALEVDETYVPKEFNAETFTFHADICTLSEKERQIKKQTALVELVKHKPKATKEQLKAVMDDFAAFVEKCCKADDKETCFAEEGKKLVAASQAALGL
Chain of Albumin (P02768 whole entry): as above

- IC50 [1]: 15.8 µM
SMILES: NCCC[C@](N)(C(=O)O)C(F)F [EFLORNITHINE, (S)-]
- CC50 [2]: > 100 µM

- IC50 [3]: > 100 µM
- IC50 [1]: > 50 µM
SMILES: Cn1c(=O)ccc2ccccc21
- CC50 [2]: > 100 µM

- Activity [4]: -0.67 V
- IC50 [3]: > 100 µM
- IC50 [1]: > 50 µM
SMILES: O=[N+]([O-])c1cccc2nc(O)ccc12
- CC50 [2]: > 100 µM

SMILES: Cc1ccc(C(=O)Nc2ccc(S(=O)(=O)O)c3cc(S(=O)(=O)O)cc(S(=O)(=O)O)c23)cc1NC(=O)c1cccc(NC(=O)Nc2cccc(C(=O)Nc3cc(C(=O)Nc4ccc(S(=O)(=O)O)c5cc(S(=O)(=O)O)cc(S(=O)(=O)O)c45)ccc3C)c2)c1 [SURAMIN]
- CC50 [2]: > 100 µM

- Activity [4]: -0.58 V
- IC50 [3]: > 100 µM
- IC50 [1]: > 50 µM
SMILES: COc1cc([N+](=O)[O-])c2[nH]c(=O)ccc2c1
- CC50 [2]: > 100 µM

- IC50 [3]: > 50 µM
- IC50 [1]: > 50 µM
SMILES: Nc1cccc2cc(Br)c(=O)[nH]c12
- CC50 [2]: > 100 µM

- IC50 [3]: 3.4 µM
- IC50 [1]: 0.4 µM
- IC50 [6]: > 50 µM
SMILES: CSc1ccc(OCc2ncc([N+](=O)[O-])n2C)cc1 [FEXINIDAZOLE]
- CC50 [2]: > 200 µM
- CC50 [5]: > 62.5 µM

- Activity [4]: -0.71 V
- IC50 [3]: > 100 µM
- IC50 [1]: > 50 µM
SMILES: Cc1ccc2ccc(=O)[nH]c2c1[N+](=O)[O-]
- CC50 [2]: > 100 µM

- Activity [4]: -0.46 V
- IC50 [3]: 11 µM
- IC50 [1]: 7.3 µM
SMILES: O=c1cnc2cccc([N+](=O)[O-])c2[nH]1
- CC50 [2]: 125 µM

- Activity [4]: -1.86 V
- IC50 [3]: > 100 µM
- IC50 [1]: > 50 µM
SMILES: Oc1ccc2ccccc2n1
- CC50 [2]: > 100 µM

SMILES: O=[N+]([O-])c1cccc2cccnc12
- Activity [4]: -0.84 V
- IC50 [3]: > 100 µM
- IC50 [1]: 17.9 µM
- CC50 [2]: > 100 µM

SMILES: C[C@@H]1[C@H](O)[C@@H](C)/C=C/C=C/C=C/C=C/C=C/C=C/C=C/[C@H](O[C@@H]2O[C@H](C)[C@@H](O)[C@H](N)[C@@H]2O)C[C@@H]2O[C@](O)(C[C@@H](O)C[C@@H](O)[C@H](O)CC[C@@H](O)C[C@@H](O)CC(=O)O[C@H]1C)C[C@H](O)[C@H]2C(=O)O [AMPHOTERICIN B]
- IC50 [3]: 0.06 µM
- CC50 [5]: 3.6 µM
- IC50 [6]: 0.4 µM

- Activity [4]: -0.86 V
- IC50 [3]: > 6.2 µM
- IC50 [1]: 0.4 µM
SMILES: COc1nc2c([N+](=O)[O-])cccc2cc1Br
- CC50 [2]: > 6.2 µM

SMILES: O=c1[nH]c2c([N+](=O)[O-])cccc2cc1Br
- Activity [4]: -0.45 V
- IC50 [3]: 7.1 µM
- IC50 [1]: 1.9 µM
- CC50 [2]: 92 µM
- CC50 [5]: 72 µM
- IC50 [6]: 18 µM
- IC50 [7]: 5.9 µM
- IC50 [8]: 0.47 µM
- IC50 [9]: 4.6 µM
- IC50 [10]: 3.9 µM
- IC50 [11]: 17.7 µM
- Ratio IC50 [12]: 10
- t1/2 [13]: > 40 min
- fraction unbound at 4 h [14]: 0.078
- Activity ([15]; 250 µM): Toxic
- Activity ([15]; 2500 µM): Toxic
- Activity ([16]; 250 µM): Toxic
- Activity ([16]; 2500 µM): Toxic
- Activity ([17]; 250 µM): Toxic
- Activity ([17]; 2500 µM): Toxic
- Activity ([18]; 250 µM): Non-Toxic
- Activity ([18]; 2500 µM): Toxic
- Activity [19]: Non-Toxic
- Stability [20]: 861 pmol/mL
- Stability [21]: 869 pmol/mL
- Stability [22]: 802 pmol/mL
- Stability [23]: 780 pmol/mL
- Stability [24]: 772 pmol/mL
- logFu [25]: -1.11
- fraction unbound at 4 h [26]: 0.078

- IC50 [3]: 0.8 µM
- IC50 [6]: 5.4 µM
SMILES: CCCCCCCCCCCCCCCCOP(=O)([O-])OCC[N+](C)(C)C [MILTEFOSINE]
- CC50 [5]: > 40 µM

- IC50 [3]: > 100 µM
- IC50 [1]: 2.5 µM
SMILES: CC(C)(C)OC(=O)NCCOCCOCCNCc1cc(=O)[nH]c2c([N+](=O)[O-])cccc12
- CC50 [2]: > 100 µM
